Data from PMC3210410 (Bioorganic & medicinal chemistry letters, 2011).
Read-outs that look alike come from different tables or passages of the source.

Tests used:
Format in all cases: biochemical
MMP-13 [1] = molecular target: T1, MMP-13 (Homo sapiens, UniProt P45452); experiment: FRET triple-helical peptide; settings: for MMP-13 % Inhibition: 40 μM compound, fTHP-15 substrate, triplicate
Method in brief: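 Triple-helical fTHP-15 FRET substrate, whose conformation engages protease secondary binding sites (exosites), cleaved by MMP-13 with each test compound at 40 μM. Activity is reported as percent inhibition from triplicate assays.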

MMP-13 [2] = molecular target: T1, MMP-13; experiment: Single inhibitor kinetic assays with MMP-13 and fTHP-15; settings: for mode of inhibition of MMP-13-mediated hydrolysis of the fTHP: Lineweaver-Burk plot, lines crossing on X axis
MMP-13 [3] = molecular target: T1, MMP-13; experiment: RP-HPLC-based secondary screen for artifactual inhibition; settings: data not shown
Method in brief: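 Checks for fluorescence artifacts in the FRET assay. […] fTHP-15 substrate is analysed by RP-HPLC before and after adding test compound, so fluorescence interference can be separated from true inhibition of MMP-13.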

ADAM17/TACE = ADAM17/TACE (Homo sapiens, UniProt P78536); experiment: TACE inhibition; settings: data not shown
Sequence of ADAM17/TACE (P78536 215-824): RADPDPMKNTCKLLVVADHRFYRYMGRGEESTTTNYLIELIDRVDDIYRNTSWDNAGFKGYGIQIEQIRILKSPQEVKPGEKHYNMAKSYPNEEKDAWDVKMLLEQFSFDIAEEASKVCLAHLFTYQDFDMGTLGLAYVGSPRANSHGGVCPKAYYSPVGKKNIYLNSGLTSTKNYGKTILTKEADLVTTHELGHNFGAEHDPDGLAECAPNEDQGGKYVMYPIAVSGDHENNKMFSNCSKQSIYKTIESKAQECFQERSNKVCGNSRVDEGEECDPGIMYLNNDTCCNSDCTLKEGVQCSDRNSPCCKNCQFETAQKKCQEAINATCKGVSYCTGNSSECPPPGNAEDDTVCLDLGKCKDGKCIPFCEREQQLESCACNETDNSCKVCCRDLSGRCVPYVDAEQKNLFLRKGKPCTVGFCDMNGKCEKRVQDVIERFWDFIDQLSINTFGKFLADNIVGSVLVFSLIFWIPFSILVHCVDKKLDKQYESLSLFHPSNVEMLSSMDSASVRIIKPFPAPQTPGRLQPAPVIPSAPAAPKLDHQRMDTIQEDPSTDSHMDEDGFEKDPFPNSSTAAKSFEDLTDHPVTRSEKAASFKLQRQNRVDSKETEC

MMP-13 [4] = molecular target: T1, MMP-13; experiment: Dual inhibition kinetic assays; settings: compound 4 with either compound 1 or 3

Oc1[nH]c(SCc2ccc(Cl)cc2)nc2nncc1-2 [Compound 17]
MMP-13 % Inhibition (MMP-13 [1]; SD <10% (Table 1)): inactive

O=c1[nH]c(SCc2coc(-c3cccc(Cl)c3)n2)nc2c1CCC2 [Compound 31]
MMP-13 % Inhibition (MMP-13 [1]; SD <10% (Table 2)): inactive

O=c1[nH]c(SCc2ccc(Cl)cc2)nc(O)c1Cc1ccccc1 [Compound 18]
MMP-13 % Inhibition (MMP-13 [1]; SD <10% (Table 1)): inactive

CC(=O)Nc1c(O)nc(SCc2ccc(Cl)cc2)nc1O [Compound 19]
MMP-13 % Inhibition (MMP-13 [1]; SD <10% (Table 1)): inactive

Oc1nc(SCc2ccc(Cl)cc2)nc2ccccc12 [Compound 16]
MMP-13 % Inhibition (MMP-13 [1]; SD <10% (Table 1)): inactive

O=C(CSc1nc2c(c(=O)[nH]1)CCC2)c1ccccc1 [Compound 30]
MMP-13 % Inhibition (MMP-13 [1]; SD <10% (Table 2)): inactive

Cc1oc(-c2cccc(Cl)c2)cc1CSc1nc2c(c(=O)[nH]1)CCC2 [Compound 32]
MMP-13 % Inhibition (MMP-13 [1]; SD <10% (Table 2)): Inactive

Cc1ccc(CSc2nc(O)c3c(n2)CCC3)cc1 [Compound 20, 2-[(4-methylphenyl)methylsulfanyl]-1,5,6,7-tetrahydrocyclopenta[d]pyrimidin-4-one]
inhibition at 40 µM (MMP-13 [1]; read-out: MMP-13 % Inhibition): 68.7% | mode of inhibition of MMP-13-mediated hydrolysis of the fTHP (MMP-13 [2]): non-competitive | fold more potent as MMP-13 inhibitor than lead compound 4 (MMP-13 [2]; relative to compound 4): approximately 5 fold | inhibition in RP-HPLC secondary screen (MMP-13 [3]): inhibitors | inhibition of TACE (ADAM17/TACE): do not inhibit

Cc1cccc(CSc2nc(O)c3c(n2)CCCC3)c1 [Compound 34]
MMP-13 % Inhibition (MMP-13 [1]; SD <10% (Table 2)): inactive

COC(=O)c1ccc(CSc2nc3c(c(=O)[nH]2)CCC3)cc1 [Compound 24, methyl 4-[(4-oxo-1,5,6,7-tetrahydrocyclopenta[d]pyrimidin-2-yl)sulfanylmethyl] benzoate]
inhibition at 40 µM (MMP-13 [1]; read-out: MMP-13 % Inhibition): 62.5% | mode of inhibition of MMP-13-mediated hydrolysis of the fTHP (MMP-13 [2]): non-competitive | inhibition in RP-HPLC secondary screen (MMP-13 [3]): inhibitors | inhibition of TACE (ADAM17/TACE): do not inhibit

Oc1nc(SCc2ccc(Cl)cc2)nc2c1CCC2 [Compound 4]
inhibition at 40 µM (MMP-13 [1]; read-out: Inhibition (%) at [inhibitor] = 40 μM, MMP-13): 51% | inhibition of TACE (ADAM17/TACE): do not inhibit | binding relation in dual inhibition kinetics (MMP-13 [4]): non-mutually exclusive binding

CCCc1cc(O)nc(SCc2ccc(Cl)cc2)n1 [Compound 9]
MMP-13 % Inhibition (MMP-13 [1]; SD <10% (Table 1)): inactive
